# Results taken from ChEMBL document CHEMBL1629704, “Inhibition of dengue virus by an ester prodrug of an adenosine analog” (Antimicrob Agents Chemother, 2010).
# Activity calls are given as the source filed them. The calls are words filed in the database; no cut-off is given here.
# Assays:
# dengue virus type 2 [1] = experiment: Antiviral activity against Dengue virus-2 NGC infected in hamsters BHK21 cells assessed as inhibition of viral RNA synthesis at 3 uM after 24 to 40 hrs of infection by luciferase assay; assay type: functional, organism-based; conditions: BHK-21
# Procedure, shortened: (§1)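 DENV-2 luciferase replicon (structural genes deleted) RNA was electroporated into BHK-21 cells, then cells were immediately incubated with compound. Luciferase was read at time points. Signals at 2–4 h p.t. reflect input translation and at 24–40 h p.t. reflect RNA synthesis; n = 3, mean ± SD.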
# dengue virus type 2 [2] = experiment: Antiviral activity against Dengue virus 2 NGC infected in human A549 cells after 2 days by CFI assay in presence of 2 mg/ml alpha-1-acid glycoprotein; assay type: functional, organism-based; conditions: A549, 48 h
# Procedure, shortened: (§2)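 Modified CFI: A549 cells infected with DENV-2 New Guinea C (MOI 0.3) for 1 h without compound. Inoculum then replaced with medium containing compound dilutions plus the stated HSA and/or AGP. On day 2, cells methanol-fixed and intracellular E protein detected by ELISA (4G2 primary, HRP anti-mouse secondary); EC50 derived.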
# Rattus norvegicus [3] = experiment: Oral bioavailability in Wistar rat assessed as NITD449 level at 84.1 mg/kg by LC-MS-MS analysis; assay type: ADME, organism-based; conditions: in vivo
# Procedure, shortened: (§3)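 Fasted female Wistar rats were dosed orally with the prodrug in 20% solutol HS15, 30% PEG 300, 50% 100 mM citrate pH 3. Groups of three were serially bled 0.17–48 h. Plasma parent levels came from LC-MS-MS (MRM, LLOQ 9.2 ng/ml) and noncompartmental modeling. F used dose-corrected AUC versus parent i.v. at 5.9 mg/kg.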
# Rattus norvegicus [4] = experiment: Toxicity in Wistar rat at 30 mg/kg/day, po for 2 weeks; assay type: organism-based; design: route oral; conditions: in vivo, 336 h
# Procedure, shortened: (§4)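 Male Wistar rats, 10 weeks old, dosed orally daily for 2 weeks; five per dose group. Clinical signs, body weight and mortality were monitored.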
# dengue virus type 2 [5] = experiment: Antiviral activity against Dengue virus 2 NGC infected in human A549 cells by CFI assay; assay type: functional, organism-based
# Procedure, shortened: (§5)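 CFI assay: A549 cells seeded 2 × 10^4/well, infected next day (MOI 0.3 for DENV-2) with compound-virus mixture for 1 h, then refed with compound-containing medium. On day 2 cells were methanol-fixed at 4°C and intracellular E protein detected by ELISA (4G2 primary, HRP anti-mouse secondary). EC50 is the average of two independent experiments.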
# Mus musculus [6] = experiment: Cmax in CD-1 mouse assessed as NITD449 level at 24.2 mg/kg, po by LC-MS-MS analysis; assay type: ADME, organism-based; design: dose 24.2 mg/kg, route oral; conditions: in vivo
# Procedure, shortened: (§6)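 Female CD-1 mice given the prodrug orally, formulated in 10% ethanol, 30% PEG 400, 60% D5W. Blood from three animals at 0.08, 0.25, 0.5, 1, 2, 4, 8, 16, 24 h; heparinized plasma extracted with acetonitrile-methanol-acetic acid. Parent nucleoside was quantified by LC-MS-MS (MRM, LLOQ 9.2 ng/ml) and noncompartmental analysis was run. F = dose-corrected AUC p.o./AUC i.v., with i.v. parent at 5 mg/kg.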
# West Nile virus = experiment: Antiviral activity against West Nile virus infected in african green monkey Vero cells assessed as inhibition of RNA replication after 24 hrs by luciferase assay; assay type: functional, organism-based
# Procedure, shortened: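 Vero cells infected at MOI about 0.1 with WNV replicon-packaged virus-like particles carrying luciferase, then treated with compound. Luciferase was read 24 h postinfection, relative to mock-treated cells set at 100%; n = 3.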
# dengue virus type 2 [7] = experiment: Antiviral activity against Dengue virus 2 NGC infected in human A549 cells after 2 days by CFI assay in presence of 40 mg/ml human serum albumin; assay type: functional, organism-based; conditions: A549, 48 h; procedure, shortened: as §2
# Yellow fever virus [8] = experiment: Antiviral activity against Yellow fever virus 17D infected in african green monkey Vero cells at 12.5 uM after 48 hrs by plaque assay; assay type: functional
# Yellow fever virus [9] = experiment: Antiviral activity against Yellow fever virus 17D infected in african green monkey Vero cells after 48 hrs by plaque assay; assay type: functional, cell-based
# Rattus norvegicus [10] = experiment: Toxicity in Wistar rat at 75 mg/kg/day, po for 2 weeks; assay type: organism-based; design: route oral; conditions: in vivo, 336 h; procedure, shortened: as §4
# dengue virus type 4 = experiment: Antiviral activity against Dengue virus 4 MY22713 infected in human A549 cells by CFI assay; assay type: functional, organism-based; procedure, shortened: as §5
# dengue virus type 2 [11] = experiment: Antiviral activity against Dengue virus-2 NGC infected in hamsters BHK21 cells assessed as inhibition of viral RNA synthesis at 3 uM after 2 to 4 hrs of infection by luciferase assay; assay type: functional, organism-based; conditions: BHK-21
# Chikungunya virus = experiment: Antiviral activity against Chikungunya virus infected in african green monkey Vero cells after 22 hrs by plaque assay; assay type: functional, cell-based
# Mus musculus [12] = experiment: Tmax in CD-1 mouse assessed as NITD449 level at 24.2 mg/kg, po by LC-MS-MS analysis; assay type: ADME, organism-based; design: dose 24.2 mg/kg, route oral; conditions: in vivo; procedure, shortened: as §6
# Mus musculus [13] = experiment: Oral bioavailability in CD-1 mouse assessed as NITD449 level at 24.2 mg/kg by LC-MS-MS analysis; assay type: ADME, organism-based; conditions: in vivo; procedure, shortened: as §6
# Rattus norvegicus [14] = experiment: AUC (0 to infinity) in Wistar rat assessed as NITD449 level at 26.5 mg/kg, po by LC-MS-MS analysis; assay type: ADME, organism-based, Plasma; design: time infinity, dose 26.5 mg/kg, route oral; conditions: in vivo
# Procedure, shortened: (§7)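 Female Wistar rats, fasted overnight until 4 h postdose, given the prodrug orally in 10% ethanol, 30% PEG 400, 60% D5W. Serial blood from groups of three at 0.17–48 h. Parent nucleoside in plasma was measured by LC-MS-MS (LLOQ 9.2 ng/ml) with noncompartmental analysis. F was corrected for dose against parent i.v. at 5.9 mg/kg.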
# dengue virus type 2 [15] = experiment: Antiviral activity against Dengue virus 2 TSV01 infected in AG129 mouse assessed as reduced viremia by 3 mg/kg, po BID for 3 days measured on day 4 by plaque assay; assay type: functional
# Procedure, shortened: (§8)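 AG129 mice (lacking IFN-α/β and IFN-γ receptors) were inoculated i.p. with 2 × 10^6 PFU DENV-2 in 0.4 ml. Immediately afterwards, 0.2 ml compound in ethanol-PEG-D5W (10:30:60) was given by oral gavage twice daily for 3 days. Day-4 blood viremia was measured by plaque assay; 6 or 8 mice per group.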
# dengue virus type 2 [16] = experiment: Antiviral activity against Dengue virus-2 NGC infected in hamsters BHK21 cells assessed as inhibition of viral RNA synthesis at 1 uM after 24 to 40 hrs of infection by luciferase assay; assay type: functional, organism-based; conditions: BHK-21; procedure, shortened: as §1
# Rattus norvegicus [17] = experiment: AUC (0 to infinity) in Wistar rat assessed as NITD449 level at 84.1 mg/kg, po by LC-MS-MS analysis; assay type: ADME, organism-based, Plasma; design: time infinity, dose 84.1 mg/kg, route oral; conditions: in vivo; procedure, shortened: as §3
# Hepatitis C virus = experiment: Antiviral activity against HCV subtype 1b infected in human Huh-7 cells after 48 hrs by luciferase assay; assay type: functional, organism-based; conditions: Hepacivirus hominis, genotype 1b
# Procedure, shortened: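 Huh-7 cells bearing a luciferase-reporting HCV genotype 1b replicon were incubated with compound. Luciferase was read at 48 h posttreatment and efficacy estimated from signal reduction; n = 3.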
# Rattus norvegicus [18] = experiment: Tmax in Wistar rat assessed as NITD449 level at 26.5 mg/kg, po by LC-MS-MS analysis; assay type: ADME, organism-based; design: dose 26.5 mg/kg, route oral; conditions: in vivo; procedure, shortened: as §7
# dengue virus type 2 [19] = experiment: Antiviral activity against Dengue virus 2 MY10340 infected in human A549 cells by CFI assay; assay type: functional, organism-based; procedure, shortened: as §5
# dengue virus type 3 = experiment: Antiviral activity against Dengue virus 3 MY22366 infected in human A549 cells by CFI assay; assay type: functional, organism-based; procedure, shortened: as §5
# Rattus norvegicus [20] = experiment: Cmax in Wistar rat assessed as NITD449 level at 26.5 mg/kg, po by LC-MS-MS analysis; assay type: ADME, organism-based; design: dose 26.5 mg/kg, route oral; conditions: in vivo; procedure, shortened: as §7
# dengue virus type 1 = experiment: Antiviral activity against Dengue virus 1 MY10245 infected in human A549 cells by CFI assay; assay type: functional, organism-based; procedure, shortened: as §5
# Rattus norvegicus [21] = experiment: Oral bioavailability in Wistar rat assessed as NITD449 level at 26.5 mg/kg by LC-MS-MS analysis; assay type: ADME, organism-based; conditions: in vivo; procedure, shortened: as §7
# dengue virus type 2 [22] = experiment: Antiviral activity against Dengue virus 2 NGC infected in human A549 cells after 2 days by CFI assay in presence of 40 mg/ml human serum albumin and 2 mg/ml alpha-1-acid glycoprotein; assay type: functional, organism-based; conditions: A549, 48 h; procedure, shortened: as §2
# dengue virus type 2 [23] = experiment: Antiviral activity against Dengue virus 2 TSV01 infected in AG129 mouse assessed as reduced viremia by 10 mg/kg, po BID for 3 days measured on day 4 by plaque assay; assay type: functional; procedure, shortened: as §8
# dengue virus type 2 [24] = experiment: Antiviral activity against Dengue virus 2 TSV01 infected in AG129 mouse assessed as reduced viremia by 25 mg/kg, po BID for 3 days measured on day 4 by plaque assay; assay type: functional; procedure, shortened: as §8
# dengue virus type 2 [25] = experiment: Antiviral activity against Dengue virus 2 NGC infected in african green monkey Vero cells at 12.5 uM after 48 hrs by plaque assay; assay type: functional
# Procedure, shortened: (§9)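 Titer reduction: Vero cells (4 × 10^5/well) infected 24 h after seeding at MOI 0.1 and treated immediately with compound. Culture medium was collected 48 h postinfection and titered by plaque assay; n = 3, mean ± SD.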
# Rattus norvegicus [26] = experiment: Toxicity in Wistar rat at 10 mg/kg/day, po for 2 weeks; assay type: organism-based; design: route oral; conditions: in vivo, 336 h; procedure, shortened: as §4
# dengue virus type 2 [27] = experiment: Antiviral activity against Dengue virus 2 NGC infected in african green monkey Vero cells after 48 hrs by plaque assay; assay type: functional, organism-based; procedure, shortened: as §9
# Rattus norvegicus [28] = experiment: Tmax in Wistar rat assessed as NITD449 level at 84.1 mg/kg, po by LC-MS-MS analysis; assay type: ADME, organism-based; design: dose 84.1 mg/kg, route oral; conditions: in vivo; procedure, shortened: as §3
# dengue virus type 2 [29] = experiment: Antiviral activity against Dengue virus-2 NGC infected in hamsters BHK21 cells assessed as inhibition of viral RNA synthesis at 1 uM after 2 to 4 hrs of infection by luciferase assay; assay type: functional, organism-based; conditions: BHK-21
# Rattus norvegicus [30] = experiment: Cmax in Wistar rat assessed as NITD449 level at 84.1 mg/kg, po by LC-MS-MS analysis; assay type: ADME, organism-based; design: dose 84.1 mg/kg, route oral; conditions: in vivo; procedure, shortened: as §3
# dengue virus type 2 [31] = experiment: Antiviral activity against Dengue virus 2 NGC infected in human PBMC cells by plaque assay; assay type: functional, organism-based
# Mus musculus [32] = experiment: AUC (0 to infinity) in CD-1 mouse assessed as NITD449 level at 24.2 mg/kg, po by LC-MS-MS analysis; assay type: ADME, organism-based, Plasma; design: dose 24.2 mg/kg, route oral, time infinity; conditions: in vivo; procedure, shortened: as §6
smiles,measurement,setting,value
C#C[C@@]1(O)[C@H](OC(=O)C(C)C)[C@@H](COC(=O)C(C)C)O[C@H]1n1cc(C(N)=O)c2c(N)ncnc21,Activity,dengue virus type 2 [1],Active
same,EC50,dengue virus type 2 [2],0.76 µM
same,F,Rattus norvegicus [3],10%
same,Activity,Rattus norvegicus [4],Toxic
same,EC50,dengue virus type 2 [5],0.69 µM
same,Cmax,Mus musculus [6],6.01 µM
same,Activity,West Nile virus,Active
same,EC50,dengue virus type 2 [7],0.79 µM
same,fold change (FC),Yellow fever virus [8],100
same,Activity,Yellow fever virus [9],Active
same,Activity,Rattus norvegicus [10],Toxic
same,EC50,dengue virus type 4,0.71 µM
same,Activity,dengue virus type 2 [11],Active
same,Activity,Chikungunya virus,Active
same,Tmax,Mus musculus [12],4.8 min
same,F,Mus musculus [13],32%
same,AUC,Rattus norvegicus [14],13.7 µM·h
same,fold change (FC),dengue virus type 2 [15],2.7
same,Activity,dengue virus type 2 [16],Active
same,AUC,Rattus norvegicus [17],33.5 µM·h
same,Activity,Hepatitis C virus,Active
same,Tmax,Rattus norvegicus [18],30 min
same,EC50,dengue virus type 2 [19],0.57 µM
same,EC50,dengue virus type 3,0.54 µM
same,Cmax,Rattus norvegicus [20],3.65 µM
same,EC50,dengue virus type 1,0.54 µM
same,F,Rattus norvegicus [21],13%
same,EC50,dengue virus type 2 [22],0.85 µM
same,fold change (FC),dengue virus type 2 [23],4.4
same,fold change (FC),dengue virus type 2 [24],30
same,fold change (FC),dengue virus type 2 [25],1000
same,Activity,Rattus norvegicus [26],Non-toxic
same,Activity,dengue virus type 2 [27],Active
same,Tmax,Rattus norvegicus [28],30 min
same,Activity,dengue virus type 2 [29],Active
same,Cmax,Rattus norvegicus [30],14.2 µM
same,EC50,dengue virus type 2 [31],0.1 µM
same,AUC,Mus musculus [32],12.6 µM·h
